We go through three molecules from ChEMBL document CHEMBL5696442, “Discovery of type II inhibitors of TGFβ-activated kinase 1 (TAK1) and mitogen-activated protein kinase kinase kinase kinase 2 (MAP4K2)” (J Med Chem, 2015).

By inhibition is commonly meant the relative decrease from the control value, in per cent.

What all share (format): cell-based
One test concerns the target Ephrin type-A receptor 2 (Homo sapiens, UniProt P29317). Nature of the test: Inhibition of EphA2 ACT labeling site in human Huh-7 cells at 1 uM by KiNativ Profiling analysis relative to control.
Test [1] addresses Dual specificity mitogen-activated protein kinase kinase 2 (Homo sapiens) (UniProt P36507). The test can be described thus: Inhibition of MAP2K2 Lys2 labeling site in human A-375 cells at 0.5 uM by KiNativ Profiling analysis relative to control.
Test [2] deals with Serine/threonine-protein kinase 24 (Homo sapiens) (UniProt Q9Y6E0). Nature of the test: Inhibition of MST3 Lys2 labeling site harbouring DIKAANVLLSEHGEVK in human A-375 cells at 0.5 uM by KiNativ Profiling analysis relative to control.
Test [3] addresses Cyclin-dependent kinase 17 (Homo sapiens) (UniProt Q00537). Nature of the test: Inhibition of PCTAIRE2 Lys2 labeling site in human A-375 cells at 0.5 uM by KiNativ Profiling analysis relative to control.
Test [4] has as its target Cyclin-dependent kinase 18 (Homo sapiens) (UniProt Q07002). Nature of the test: Inhibition of PCTAIRE3 Lys1 labeling site harbouring SKLTENLVALKEIRLEHEEGAPCTAIR in human A-375 cells at 0.5 uM by KiNativ Profiling analysis relative to control. An outline of the steps:
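Live A375 melanoma cells were treated with compound at 5 or 0.5 μM, then lysed. Lysates were labeled with a lysine-reactive ATP or ADP-biotin probe. Read-out was the compound's protection of kinase labeling sites from probe labeling (KiNativ).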

Test [5] addresses T1, Phosphatidylinositol 4,5-bisphosphate 3-kinase catalytic subunit delta isoform (Homo sapiens) (UniProt O00329).
T1 sequence (whole entry): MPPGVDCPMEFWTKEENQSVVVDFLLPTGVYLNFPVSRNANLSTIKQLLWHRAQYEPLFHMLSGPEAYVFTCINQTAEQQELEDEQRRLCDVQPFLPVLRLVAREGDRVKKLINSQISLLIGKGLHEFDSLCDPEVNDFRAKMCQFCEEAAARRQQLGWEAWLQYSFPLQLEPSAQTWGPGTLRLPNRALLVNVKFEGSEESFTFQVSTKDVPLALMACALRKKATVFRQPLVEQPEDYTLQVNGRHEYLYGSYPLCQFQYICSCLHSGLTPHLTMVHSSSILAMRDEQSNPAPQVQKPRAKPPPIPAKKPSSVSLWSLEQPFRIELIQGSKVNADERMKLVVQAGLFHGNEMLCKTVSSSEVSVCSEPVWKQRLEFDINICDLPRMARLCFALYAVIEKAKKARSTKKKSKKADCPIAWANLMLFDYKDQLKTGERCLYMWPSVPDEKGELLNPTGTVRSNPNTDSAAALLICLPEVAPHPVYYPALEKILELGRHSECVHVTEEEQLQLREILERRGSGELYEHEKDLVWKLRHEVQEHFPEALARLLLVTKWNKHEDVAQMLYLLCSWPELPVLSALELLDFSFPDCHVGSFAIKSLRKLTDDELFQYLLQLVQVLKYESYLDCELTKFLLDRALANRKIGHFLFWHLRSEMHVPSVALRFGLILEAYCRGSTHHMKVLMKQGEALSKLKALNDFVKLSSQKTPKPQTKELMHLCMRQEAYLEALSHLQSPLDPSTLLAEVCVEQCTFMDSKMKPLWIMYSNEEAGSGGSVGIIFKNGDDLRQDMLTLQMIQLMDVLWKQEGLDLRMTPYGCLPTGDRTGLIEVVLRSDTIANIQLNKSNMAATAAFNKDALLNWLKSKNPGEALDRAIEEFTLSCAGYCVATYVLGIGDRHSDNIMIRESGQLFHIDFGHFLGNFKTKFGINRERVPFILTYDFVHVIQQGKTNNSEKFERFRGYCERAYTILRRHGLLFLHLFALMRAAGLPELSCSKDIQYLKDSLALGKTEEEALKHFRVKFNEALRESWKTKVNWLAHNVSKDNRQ
The test can be described thus: Inhibition of PIK3CD ATP labeling site in human A-375 cells at 0.05 uM by KiNativ Profiling analysis relative to control.

In test [6] the target is p38 delta/gamma (Homo sapiens) (UniProt O15264+P53778). The test can be described thus: Inhibition of p38delta/gamma Lys2 labeling site in human A-375 cells at 5 uM by KiNativ Profiling analysis relative to control.
Test [7] deals with Interferon-induced, double-stranded RNA-activated protein kinase (Homo sapiens) (UniProt P19525). The test can be described thus: Inhibition of PKR Lys2 labeling site in human A-375 cells at 5 uM by KiNativ Profiling analysis relative to control.
Test [8] deals with T2, Serine/threonine-protein kinase 3 (Homo sapiens) (UniProt Q13188).
T2 sequence (whole entry): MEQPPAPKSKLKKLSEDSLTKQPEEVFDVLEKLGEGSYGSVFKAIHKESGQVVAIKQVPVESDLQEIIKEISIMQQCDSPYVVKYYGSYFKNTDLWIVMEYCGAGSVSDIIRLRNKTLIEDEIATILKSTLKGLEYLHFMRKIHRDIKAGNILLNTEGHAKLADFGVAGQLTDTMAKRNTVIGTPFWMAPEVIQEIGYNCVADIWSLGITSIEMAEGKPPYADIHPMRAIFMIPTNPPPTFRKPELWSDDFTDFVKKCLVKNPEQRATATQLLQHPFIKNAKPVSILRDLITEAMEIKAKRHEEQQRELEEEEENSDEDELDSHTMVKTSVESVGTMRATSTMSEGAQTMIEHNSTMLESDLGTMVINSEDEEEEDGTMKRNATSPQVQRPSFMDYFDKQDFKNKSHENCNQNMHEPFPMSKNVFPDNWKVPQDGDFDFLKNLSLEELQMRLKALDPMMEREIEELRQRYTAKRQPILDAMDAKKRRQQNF
Nature of the test: Inhibition of MST2 Lys1 labeling site in human A-375 cells at 0.05 uM by KiNativ Profiling analysis relative to control.

The target of test [9] is Mitogen-activated protein kinase kinase kinase 11 (Homo sapiens) (UniProt Q16584). Nature of the test: Inhibition of MLK3 Lys2 labeling site in human A-375 cells at 0.5 uM by KiNativ Profiling analysis relative to control.
For test [10], the target named is Serine/threonine-protein kinase WNK1 (Homo sapiens) (UniProt Q9H4A3). The test can be described thus: Inhibition of Wnk1 ATP Loop labeling site in human A-375 cells at 0.5 uM by KiNativ Profiling analysis relative to control.
For test [11], the target named is Glycogen synthase kinase-3 alpha (Homo sapiens) (UniProt P49840). Nature of the test: Inhibition of GSK3A Lys2 labeling site in human A-375 cells at 0.05 uM by KiNativ Profiling analysis relative to control.
The target in test [12] is Serine/threonine-protein kinase WNK2 (Homo sapiens) (UniProt Q9Y3S1). The test can be described thus: Inhibition of Wnk2 ATP Loop labeling site in human A-375 cells at 5 uM by KiNativ Profiling analysis relative to control.
Test [13] has as its target Serine/threonine-protein kinase 25 (Homo sapiens) (UniProt O00506). The test can be described thus: Inhibition of YSK1 Lys2 labeling site in human A-375 cells at 5 uM by KiNativ Profiling analysis relative to control.

Chain of Glycogen synthase kinase-3 alpha (Homo sapiens) (P49840 2-483 limits assumed): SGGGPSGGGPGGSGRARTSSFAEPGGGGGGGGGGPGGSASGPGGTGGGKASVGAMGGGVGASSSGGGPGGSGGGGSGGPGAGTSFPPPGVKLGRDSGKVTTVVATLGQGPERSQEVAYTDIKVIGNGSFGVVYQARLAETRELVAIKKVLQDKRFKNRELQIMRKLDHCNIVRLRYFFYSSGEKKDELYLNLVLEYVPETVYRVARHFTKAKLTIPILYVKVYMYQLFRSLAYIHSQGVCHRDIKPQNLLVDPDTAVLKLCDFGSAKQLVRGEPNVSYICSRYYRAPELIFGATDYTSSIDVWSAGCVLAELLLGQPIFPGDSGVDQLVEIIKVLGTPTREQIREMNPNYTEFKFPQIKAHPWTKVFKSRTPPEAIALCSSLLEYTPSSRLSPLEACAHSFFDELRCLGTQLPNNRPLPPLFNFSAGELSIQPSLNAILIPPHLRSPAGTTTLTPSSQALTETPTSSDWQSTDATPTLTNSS
Chain of Dual specificity mitogen-activated protein kinase kinase 2 (Homo sapiens) (P36507 whole entry): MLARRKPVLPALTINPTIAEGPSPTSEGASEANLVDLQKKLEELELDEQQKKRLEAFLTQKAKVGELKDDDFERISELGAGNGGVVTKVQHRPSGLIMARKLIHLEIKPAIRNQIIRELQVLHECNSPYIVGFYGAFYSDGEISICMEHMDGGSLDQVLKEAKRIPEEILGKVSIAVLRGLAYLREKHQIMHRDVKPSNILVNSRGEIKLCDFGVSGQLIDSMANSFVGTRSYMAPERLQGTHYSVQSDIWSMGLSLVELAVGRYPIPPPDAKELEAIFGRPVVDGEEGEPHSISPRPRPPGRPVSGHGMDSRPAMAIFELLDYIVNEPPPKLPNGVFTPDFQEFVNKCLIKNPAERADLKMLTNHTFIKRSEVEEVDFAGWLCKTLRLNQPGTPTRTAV
Chain of Serine/threonine-protein kinase WNK2 (Homo sapiens) (Q9Y3S1 whole entry): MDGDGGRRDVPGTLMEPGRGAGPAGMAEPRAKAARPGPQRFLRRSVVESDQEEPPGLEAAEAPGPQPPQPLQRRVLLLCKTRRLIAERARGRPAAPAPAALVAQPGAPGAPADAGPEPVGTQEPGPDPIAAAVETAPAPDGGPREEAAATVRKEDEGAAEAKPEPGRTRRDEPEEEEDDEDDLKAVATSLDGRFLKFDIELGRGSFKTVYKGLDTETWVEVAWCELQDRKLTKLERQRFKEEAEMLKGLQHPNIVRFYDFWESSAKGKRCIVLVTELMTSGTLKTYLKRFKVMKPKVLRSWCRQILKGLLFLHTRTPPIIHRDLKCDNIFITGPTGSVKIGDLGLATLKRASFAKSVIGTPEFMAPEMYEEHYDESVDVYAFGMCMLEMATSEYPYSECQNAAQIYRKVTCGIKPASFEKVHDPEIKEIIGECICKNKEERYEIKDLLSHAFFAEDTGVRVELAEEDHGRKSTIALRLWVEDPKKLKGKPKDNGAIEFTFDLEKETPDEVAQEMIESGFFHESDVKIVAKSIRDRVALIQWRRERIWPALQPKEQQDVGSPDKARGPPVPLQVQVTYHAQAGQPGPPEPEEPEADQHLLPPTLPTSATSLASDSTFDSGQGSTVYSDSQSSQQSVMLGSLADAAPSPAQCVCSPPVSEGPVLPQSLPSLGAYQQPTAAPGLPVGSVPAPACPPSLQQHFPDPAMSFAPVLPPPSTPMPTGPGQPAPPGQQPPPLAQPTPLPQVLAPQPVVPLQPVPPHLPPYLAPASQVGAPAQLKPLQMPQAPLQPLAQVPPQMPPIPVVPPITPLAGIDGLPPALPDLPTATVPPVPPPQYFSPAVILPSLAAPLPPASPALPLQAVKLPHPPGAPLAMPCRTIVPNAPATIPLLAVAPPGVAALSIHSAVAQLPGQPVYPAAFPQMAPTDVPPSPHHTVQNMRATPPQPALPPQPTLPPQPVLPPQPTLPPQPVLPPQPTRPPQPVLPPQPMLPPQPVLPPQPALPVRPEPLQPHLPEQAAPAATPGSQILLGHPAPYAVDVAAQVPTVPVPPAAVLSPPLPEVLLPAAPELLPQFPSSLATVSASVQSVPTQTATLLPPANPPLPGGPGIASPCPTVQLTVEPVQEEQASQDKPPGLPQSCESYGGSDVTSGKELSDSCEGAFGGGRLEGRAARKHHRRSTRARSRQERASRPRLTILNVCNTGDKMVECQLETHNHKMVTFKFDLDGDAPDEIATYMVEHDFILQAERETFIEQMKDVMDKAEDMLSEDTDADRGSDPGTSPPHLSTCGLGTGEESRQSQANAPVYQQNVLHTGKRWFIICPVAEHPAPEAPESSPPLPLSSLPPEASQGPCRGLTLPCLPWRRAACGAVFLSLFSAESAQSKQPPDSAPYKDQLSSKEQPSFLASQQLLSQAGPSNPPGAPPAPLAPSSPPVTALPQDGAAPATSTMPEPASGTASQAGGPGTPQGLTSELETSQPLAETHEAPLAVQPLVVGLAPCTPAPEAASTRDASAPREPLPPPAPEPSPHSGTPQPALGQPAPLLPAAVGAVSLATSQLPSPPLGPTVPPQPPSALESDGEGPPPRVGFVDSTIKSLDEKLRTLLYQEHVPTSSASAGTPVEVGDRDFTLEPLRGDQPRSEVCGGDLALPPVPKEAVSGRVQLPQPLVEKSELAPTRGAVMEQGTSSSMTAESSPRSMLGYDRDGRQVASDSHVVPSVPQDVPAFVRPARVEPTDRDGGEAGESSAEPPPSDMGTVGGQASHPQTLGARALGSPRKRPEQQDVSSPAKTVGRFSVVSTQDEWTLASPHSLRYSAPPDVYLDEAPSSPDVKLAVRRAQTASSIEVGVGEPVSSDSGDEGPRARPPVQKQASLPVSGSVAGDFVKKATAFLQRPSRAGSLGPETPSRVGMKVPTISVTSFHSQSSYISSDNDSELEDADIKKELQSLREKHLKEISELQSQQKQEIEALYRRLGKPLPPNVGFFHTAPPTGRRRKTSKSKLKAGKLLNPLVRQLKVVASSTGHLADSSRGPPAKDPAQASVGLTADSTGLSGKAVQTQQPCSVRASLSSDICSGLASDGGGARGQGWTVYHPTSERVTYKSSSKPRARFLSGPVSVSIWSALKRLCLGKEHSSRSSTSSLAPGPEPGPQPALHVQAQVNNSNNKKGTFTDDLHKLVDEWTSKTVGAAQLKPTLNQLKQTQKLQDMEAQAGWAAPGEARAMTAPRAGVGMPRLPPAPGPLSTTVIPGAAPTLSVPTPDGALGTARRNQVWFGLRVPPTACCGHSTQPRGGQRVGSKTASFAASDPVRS
Chain of Ephrin type-A receptor 2 (P29317 whole entry): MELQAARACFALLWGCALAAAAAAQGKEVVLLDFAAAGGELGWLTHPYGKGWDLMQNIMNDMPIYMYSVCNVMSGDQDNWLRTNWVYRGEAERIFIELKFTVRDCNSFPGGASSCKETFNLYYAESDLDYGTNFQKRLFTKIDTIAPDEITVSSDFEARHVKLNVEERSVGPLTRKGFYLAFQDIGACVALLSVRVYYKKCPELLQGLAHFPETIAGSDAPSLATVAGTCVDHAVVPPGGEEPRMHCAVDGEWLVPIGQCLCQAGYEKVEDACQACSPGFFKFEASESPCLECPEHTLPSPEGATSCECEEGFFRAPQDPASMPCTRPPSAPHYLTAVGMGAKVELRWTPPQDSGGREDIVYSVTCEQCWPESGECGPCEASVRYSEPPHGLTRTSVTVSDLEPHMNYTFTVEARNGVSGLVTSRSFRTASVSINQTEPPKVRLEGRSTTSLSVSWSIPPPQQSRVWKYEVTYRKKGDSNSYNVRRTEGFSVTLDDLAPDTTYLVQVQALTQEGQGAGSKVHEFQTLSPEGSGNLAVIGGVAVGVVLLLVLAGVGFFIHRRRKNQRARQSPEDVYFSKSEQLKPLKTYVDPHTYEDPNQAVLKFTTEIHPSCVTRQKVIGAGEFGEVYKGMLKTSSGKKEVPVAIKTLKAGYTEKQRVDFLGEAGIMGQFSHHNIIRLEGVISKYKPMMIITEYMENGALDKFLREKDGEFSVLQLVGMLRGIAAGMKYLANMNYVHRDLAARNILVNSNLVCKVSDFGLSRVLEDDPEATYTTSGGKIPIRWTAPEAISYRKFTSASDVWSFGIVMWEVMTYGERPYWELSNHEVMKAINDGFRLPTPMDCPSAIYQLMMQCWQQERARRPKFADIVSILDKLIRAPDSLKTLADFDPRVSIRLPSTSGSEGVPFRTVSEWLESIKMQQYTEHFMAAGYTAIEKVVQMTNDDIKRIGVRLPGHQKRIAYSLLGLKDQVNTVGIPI
Chain of Cyclin-dependent kinase 17 (Homo sapiens) (Q00537 whole entry, looked up): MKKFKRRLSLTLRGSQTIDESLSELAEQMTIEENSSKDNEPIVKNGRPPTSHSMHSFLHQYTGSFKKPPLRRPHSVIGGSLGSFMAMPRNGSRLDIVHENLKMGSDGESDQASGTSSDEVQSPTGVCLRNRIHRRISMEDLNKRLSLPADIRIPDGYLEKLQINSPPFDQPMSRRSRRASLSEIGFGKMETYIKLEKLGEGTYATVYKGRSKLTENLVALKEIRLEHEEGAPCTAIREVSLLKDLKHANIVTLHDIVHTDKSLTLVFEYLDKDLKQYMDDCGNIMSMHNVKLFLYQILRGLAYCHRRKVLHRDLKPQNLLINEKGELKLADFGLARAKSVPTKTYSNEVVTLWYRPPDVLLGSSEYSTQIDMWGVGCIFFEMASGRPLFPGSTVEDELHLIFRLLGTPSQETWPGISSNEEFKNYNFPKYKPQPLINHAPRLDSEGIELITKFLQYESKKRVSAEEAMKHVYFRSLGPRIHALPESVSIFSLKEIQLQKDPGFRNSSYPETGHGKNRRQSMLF
Chain of Serine/threonine-protein kinase 25 (Homo sapiens) (O00506 whole entry, looked up): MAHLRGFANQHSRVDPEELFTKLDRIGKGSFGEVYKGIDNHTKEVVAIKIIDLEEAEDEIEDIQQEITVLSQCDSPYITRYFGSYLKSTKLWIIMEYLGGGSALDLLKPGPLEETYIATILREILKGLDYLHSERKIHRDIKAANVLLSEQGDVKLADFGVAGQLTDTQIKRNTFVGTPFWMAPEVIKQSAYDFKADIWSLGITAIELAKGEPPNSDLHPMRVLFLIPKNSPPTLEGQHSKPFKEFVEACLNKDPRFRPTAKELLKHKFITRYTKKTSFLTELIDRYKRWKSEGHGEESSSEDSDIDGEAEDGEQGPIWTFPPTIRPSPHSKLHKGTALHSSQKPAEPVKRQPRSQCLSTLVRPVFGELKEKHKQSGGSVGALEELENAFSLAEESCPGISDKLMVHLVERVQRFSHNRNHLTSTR

For the molecule `CNc1cc(Oc2cc(C(=O)Nc3cc(N4CCN(C)CC4)cc(C(F)(F)F)c3)ccc2C)ncn1`, the inhibition against Ephrin type-A receptor 2 was determined as 69.2%.

As to `CCN1CCN(Cc2ccc(NC(=O)c3ccc(C)c(/C=C/c4cnc5[nH]ccc5c4OC)c3)cc2C(F)(F)F)CC1`, the inhibition was determined as 1.8% in test [1]; 0.2% in [2]; 29.6% in [3]; 2.4% in test [4]; 24.3% in test [5]; 52.7% in test [6]. Further, the inhibition in test [7] is -6.7%; in test [8], 9.2%; in test [9], 10.5%; in test [10] it was 15.3%; in [11], 14.4%; in [12], 13.7%. For the same molecule, the inhibition in test [13] was 20.9%.

Take `CCN1CCN(Cc2ccc(NC(=O)c3ccc(C)c(Oc4ccnc5[nH]ccc45)c3)cc2C(F)(F)F)CC1`: the inhibition in [1] was -3.9%; in [2] it was 1.6%; in [3], 54.6%; on Ephrin type-A receptor 2 it was 16.1%; in test [4], 6.9%; in test [5], 4.1%. In addition, the inhibition in [6] is > 94%; in test [7], 2.1%; in test [8] it was -6.5%; in test [9] it was 0.3%; in [10], 11.4%; in test [11], 0.3%. The results for the inhibition in test [12] and in test [13] were 13.1% and 15.4%, respectively.
